Experimental data as given in ChEMBL document CHEMBL2040753, “Development of potent and selective inhibitors of aldo-keto reductase 1C3 (type 5 17β-hydroxysteroid dehydrogenase) based on N-phenyl-aminobenzoates and their structure-activity relationships” (J Med Chem, 2012).
One block for each molecule: values may come before it.

How the values were obtained:
[1] = molecular target: T1, Aldo-keto reductase family 1 member C2 (Homo sapiens, UniProt P52895); assay: Inhibition of recombinant AKR1C2 assessed as NADP+ dependent oxidation of S-tetralol by fluorescence assay
T1 sequence (P52895 whole entry): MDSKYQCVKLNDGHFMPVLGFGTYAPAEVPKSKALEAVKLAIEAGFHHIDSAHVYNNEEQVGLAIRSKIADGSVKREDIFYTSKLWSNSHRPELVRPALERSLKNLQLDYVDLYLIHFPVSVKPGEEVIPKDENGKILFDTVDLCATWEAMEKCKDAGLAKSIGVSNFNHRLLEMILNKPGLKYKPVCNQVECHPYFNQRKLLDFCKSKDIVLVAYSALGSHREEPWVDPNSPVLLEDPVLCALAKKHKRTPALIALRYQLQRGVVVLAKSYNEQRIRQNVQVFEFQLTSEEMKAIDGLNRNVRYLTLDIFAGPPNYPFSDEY
Outline: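 Homogeneous recombinant enzyme; continuous oxidation of S-tetralol (at each isoform's KM) with 200 μM NADP+ in 100 mM phosphate pH 7.0, 4% DMSO, 37 °C. Initial velocities compared with solvent control; quadruplicate points over a range of inhibitor concentrations; IC50 from curve fit.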

[2] = molecular target: T2, Aldo-keto reductase family 1 member C3 (Homo sapiens, UniProt P42330); assay: Inhibition of recombinant AKR1C3 assessed as NADP+ dependent oxidation of S-tetralol by fluorescence assay
T2 sequence (P42330 whole entry): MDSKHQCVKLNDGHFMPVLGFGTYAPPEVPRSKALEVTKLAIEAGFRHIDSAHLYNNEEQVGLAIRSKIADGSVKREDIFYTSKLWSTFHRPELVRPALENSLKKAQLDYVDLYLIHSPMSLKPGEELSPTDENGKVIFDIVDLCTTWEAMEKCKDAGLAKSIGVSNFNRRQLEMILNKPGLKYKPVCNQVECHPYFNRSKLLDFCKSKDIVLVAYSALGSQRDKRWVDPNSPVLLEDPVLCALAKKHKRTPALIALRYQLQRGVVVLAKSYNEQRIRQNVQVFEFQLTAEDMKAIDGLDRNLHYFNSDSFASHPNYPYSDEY

Compound: CC(=O)c1ccc(Nc2ccccc2C(C)=O)c(C(=O)O)c1
IC50 [1]: 12.7 µM
IC50 [2]: 4440 nM

Compound: COc1ccc(C(=O)O)c(Nc2ccc(Br)cc2)c1
IC50 [1]: 0.54 µM
IC50 [2]: 150 nM

Compound: CC(=O)c1cccc(Nc2ccccc2C(=O)O)c1
IC50 [1]: 1.55 µM
IC50 [2]: 140 nM

Compound: O=C(O)c1cccc(Nc2ccccc2C(=O)O)c1
IC50 [1]: 4.16 µM
IC50 [2]: 980 nM

Compound: COc1cc(Nc2ccccc2C(=O)O)cc(OC)c1
IC50 [1]: 3.4 µM
IC50 [2]: 890 nM

Compound: CC(=O)c1ccc(Nc2ccccc2[N+](=O)[O-])c(C(=O)O)c1
IC50 [1]: 3.97 µM
IC50 [2]: 1110 nM

Compound: COc1ccc(C(=O)O)c(Nc2ccccc2OC)c1
IC50 [1]: 2.4 µM
IC50 [2]: 1730 nM

Compound: COc1ccc(Nc2cc(OC)ccc2C(=O)O)cc1
IC50 [1]: 0.91 µM
IC50 [2]: 250 nM

Compound: CC(=O)c1ccc(Nc2ccc(C(F)(F)F)cc2)c(C(=O)O)c1
IC50 [1]: 2.73 µM
IC50 [2]: 140 nM

Compound: CC(=O)c1ccc(Nc2cc(C(F)(F)F)cc(C(F)(F)F)c2)c(C(=O)O)c1
IC50 [1]: 16 µM
IC50 [2]: 1760 nM

Compound: O=C(O)c1ccccc1Nc1ccc(Cl)cc1
IC50 [1]: 0.41 µM
IC50 [2]: 70 nM

Compound: COc1ccc(C(=O)O)c(Nc2cc(C)cc(C)c2)c1
IC50 [1]: 3.24 µM
IC50 [2]: 1730 nM

Compound: O=C(O)c1cccc(Nc2cccc(C(F)(F)F)c2)c1
IC50 [1]: 16 µM
IC50 [2]: 320 nM

Compound: CC(=O)c1cccc(Nc2cccc(C(=O)O)c2)c1
IC50 [1]: 36.6 µM
IC50 [2]: 560 nM

Compound: CC(=O)c1cccc(Nc2ccc(C(C)=O)cc2C(=O)O)c1
IC50 [1]: 1.88 µM
IC50 [2]: 650 nM

Compound: COc1ccccc1Nc1ccc(C(C)=O)cc1C(=O)O
IC50 [1]: 8.97 µM
IC50 [2]: 3060 nM

Compound: O=C(O)c1cccc(Nc2cc(C(F)(F)F)cc(C(F)(F)F)c2)c1
IC50 [1]: 19.2 µM
IC50 [2]: 250 nM

Compound: Cc1ccc(Nc2ccccc2C(=O)O)cc1
IC50 [1]: 1.46 µM
IC50 [2]: 360 nM

Compound: CC(=O)c1ccc(Nc2cccc(C)c2)c(C(=O)O)c1
IC50 [1]: 2.84 µM
IC50 [2]: 1940 nM

Compound: COc1ccc(C(=O)O)c(Nc2cccc(C(F)(F)F)c2)c1
IC50 [1]: 0.22 µM
IC50 [2]: 60 nM

Compound: COc1ccccc1Nc1ccccc1C(=O)O
IC50 [1]: 1.28 µM
IC50 [2]: 2220 nM

Compound: CC(C)(C)c1ccc(Nc2ccc(C(=O)O)cc2)cc1
IC50 [1]: 10.3 µM
IC50 [2]: 930 nM

Compound: CC(=O)c1ccc(Nc2cccc(Cl)c2)c(C(=O)O)c1
IC50 [1]: 2.55 µM
IC50 [2]: 1160 nM

Compound: CC(=O)c1ccc(Nc2cc(C(=O)O)cc(C(=O)O)c2)c(C(=O)O)c1
IC50 [1]: 31.6 µM
IC50 [2]: 610 nM

Compound: COc1ccc(Nc2ccc(C(C)=O)cc2C(=O)O)c([N+](=O)[O-])c1
IC50 [1]: 3.93 µM
IC50 [2]: 260 nM

Compound: CC(=O)c1ccc(Nc2ccccc2)c(C(=O)O)c1
IC50 [1]: 3.81 µM
IC50 [2]: 2530 nM

Compound: O=C(O)c1cccc(Nc2cc(C(=O)O)cc(C(=O)O)c2)c1
IC50 [1]: > 100 µM
IC50 [2]: > 30000 nM

Compound: COc1cccc(Nc2cc(OC)ccc2C(=O)O)c1
IC50 [1]: 1.47 µM
IC50 [2]: 570 nM

Compound: COc1cc(Nc2ccc(C(C)=O)cc2C(=O)O)cc(OC)c1
IC50 [1]: 26.8 µM
IC50 [2]: 900 nM

Compound: Cc1cc(C)cc(Nc2ccccc2C(=O)O)c1
IC50 [1]: 2.36 µM
IC50 [2]: 1090 nM

Compound: COc1ccc(C(=O)O)c(Nc2cccc(Cl)c2)c1
IC50 [1]: 0.28 µM
IC50 [2]: 160 nM

Compound: COc1ccc(C(=O)O)c(Nc2cccc(C)c2)c1
IC50 [1]: 0.87 µM
IC50 [2]: 640 nM

More lines, now with the values ahead:

IC50 [1]: 7.05 µM
IC50 [2]: 280 nM
Compound: CC(=O)c1ccc(Nc2ccc(C(C)(C)C)cc2)c(C(=O)O)c1

IC50 [1]: 0.49 µM
IC50 [2]: 250 nM
Compound: CC(=O)c1ccc(Nc2ccc(Br)cc2)c(C(=O)O)c1

IC50 [1]: 56.2 µM
IC50 [2]: 360 nM
Compound: COc1cc(Nc2cccc(C(=O)O)c2)cc(OC)c1

IC50 [1]: 0.38 µM
IC50 [2]: 240 nM
Compound: Cc1cccc(Nc2ccccc2C(=O)O)c1

IC50 [1]: 0.51 µM
IC50 [2]: 40 nM
Compound: O=C(O)c1ccccc1Nc1cccc([N+](=O)[O-])c1

IC50 [1]: 2.23 µM
IC50 [2]: 600 nM
Compound: CC(=O)c1ccc(Nc2ccc(Cl)cc2)c(C(=O)O)c1

IC50 [1]: 32.6 µM
IC50 [2]: 960 nM
Compound: CC(=O)c1ccccc1Nc1cccc(C(=O)O)c1

IC50 [1]: 6.3 µM
IC50 [2]: 2370 nM
Compound: O=C(O)c1ccc(Nc2ccc(C(=O)O)cc2)cc1

IC50 [1]: 3.17 µM
IC50 [2]: 980 nM
Compound: CC(=O)c1ccc(Nc2cccc([N+](=O)[O-])c2)c(C(=O)O)c1

IC50 [1]: > 100 µM
IC50 [2]: 3570 nM
Compound: O=C(O)c1cccc(Nc2cccc(C(=O)O)c2)c1

IC50 [1]: 20 µM
IC50 [2]: 1050 nM
Compound: O=C(O)c1ccc(Nc2ccc(Cl)cc2)cc1

IC50 [1]: 15.1 µM
IC50 [2]: 560 nM
Compound: O=C(O)c1cccc(Nc2ccccc2C(F)(F)F)c1

IC50 [1]: 1.11 µM
IC50 [2]: 800 nM
Compound: COc1ccc(C(=O)O)c(Nc2ccc(C)cc2)c1

IC50 [1]: 0.4 µM
IC50 [2]: 130 nM
Compound: CC(=O)c1ccc(Nc2ccccc2C(=O)O)cc1

IC50 [1]: 18.9 µM
IC50 [2]: 1550 nM
Compound: CC(=O)c1ccc(Nc2ccc(C(=O)O)cc2)c(C(=O)O)c1

IC50 [1]: 4.77 µM
IC50 [2]: 150 nM
Compound: O=C(O)c1cccc(Nc2ccccc2[N+](=O)[O-])c1

IC50 [1]: 48.2 µM
IC50 [2]: 1890 nM
Compound: Cc1ccc(Nc2ccc(C(=O)O)cc2)cc1

IC50 [1]: 8.23 µM
IC50 [2]: 1650 nM
Compound: CC(=O)c1ccc(Nc2ccc(C)cc2)c(C(=O)O)c1

IC50 [1]: 11.1 µM
IC50 [2]: 500 nM
Compound: O=C(O)c1ccc(Nc2cccc(C(F)(F)F)c2)cc1

IC50 [1]: 0.15 µM
IC50 [2]: 150 nM
Compound: O=C(O)c1ccccc1Nc1cccc(Cl)c1

IC50 [1]: 22.9 µM
IC50 [2]: 1880 nM
Compound: Cc1cccc(Nc2cccc(C(=O)O)c2)c1

IC50 [1]: 8.38 µM
IC50 [2]: 1450 nM
Compound: COc1ccc(C(=O)O)c(Nc2cccc(C(=O)O)c2)c1

IC50 [1]: 0.91 µM
IC50 [2]: 610 nM
Compound: COc1ccc(Nc2ccc(C(C)=O)cc2C(=O)O)cc1

IC50 [1]: 26.6 µM
IC50 [2]: 1650 nM
Compound: COc1ccccc1Nc1cccc(C(=O)O)c1

IC50 [1]: 3.58 µM
IC50 [2]: 2260 nM
Compound: COc1cccc(Nc2ccc(C(C)=O)cc2C(=O)O)c1

IC50 [1]: 1.33 µM
IC50 [2]: 1170 nM
Compound: CC(=O)c1ccc(Nc2ccc([N+](=O)[O-])cc2)c(C(=O)O)c1

IC50 [1]: 1.78 µM
IC50 [2]: 40 nM
Compound: O=C(O)c1cccc(Nc2ccc([N+](=O)[O-])cc2OC(F)(F)F)c1

IC50 [1]: 3.26 µM
IC50 [2]: 2740 nM
Compound: O=C(O)c1ccc(Nc2ccccc2C(=O)O)cc1

IC50 [1]: 2.67 µM
IC50 [2]: 730 nM
Compound: CC(=O)c1ccc(Nc2cccc(C(F)(F)F)c2)c(C(=O)O)c1

IC50 [1]: 1.11 µM
IC50 [2]: 570 nM
Compound: COc1cccc(Nc2ccccc2C(=O)O)c1

IC50 [1]: 29.3 µM
IC50 [2]: 3390 nM
Compound: COc1ccccc1Nc1ccc(C(=O)O)cc1

IC50 [1]: > 100 µM
IC50 [2]: 4210 nM
Compound: O=C(O)c1ccc(Nc2cccc([N+](=O)[O-])c2)cc1

IC50 [1]: 11.1 µM
IC50 [2]: 1320 nM
Compound: O=C(O)c1ccc(Nc2ccc([N+](=O)[O-])cc2)cc1

IC50 [1]: 49.3 µM
IC50 [2]: 870 nM
Compound: Cc1cc(C)cc(Nc2ccc(C(=O)O)cc2)c1

IC50 [1]: 1.07 µM
IC50 [2]: 40 nM
Compound: CC(C)(C)c1ccc(Nc2ccccc2C(=O)O)cc1

IC50 [1]: 15.2 µM
IC50 [2]: 1190 nM
Compound: COc1cccc(Nc2cccc(C(=O)O)c2)c1

IC50 [1]: 19.3 µM
IC50 [2]: 290 nM
Compound: O=C(O)c1cccc(Nc2cccc([N+](=O)[O-])c2)c1

IC50 [1]: 1.49 µM
IC50 [2]: 1660 nM
Compound: COc1ccc(C(=O)O)c(Nc2ccccc2)c1

IC50 [1]: 0.19 µM
IC50 [2]: 80 nM
Compound: COc1ccc(C(=O)O)c(Nc2cccc([N+](=O)[O-])c2)c1

IC50 [1]: 44.6 µM
IC50 [2]: 1080 nM
Compound: Cc1cc(C)cc(Nc2cccc(C(=O)O)c2)c1
